pIC50: −log10 of the molar value.
What was measured:
[1] = test system: K562; experiment: Antiproliferative activity against human K562 cells after 48 hrs; format: functional, cell-based; settings: K562, 48 h
Outline: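 K562 cells (RPMI 1640, 10% FBS, 37 °C, 5% CO2) plated at 2 × 10⁵ cells/mL. Compounds dissolved in DMSO/methanol 1:1, vehicle 0.5%. Cells counted in a Neubauer chamber after 48 h and expressed as % of untreated control. Triplicate wells, three experiments. IC50 from nonlinear regression.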

[2] = molecular target: Tubulin (Sus scrofa, UniProt P02554+P02550); experiment: Inhibition of pig brain tubulin polymerization after 30 mins by turbidimetric assay
Outline: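 Microtubule protein from porcine brain (80–90% tubulin, 10–20% MAPs), purified by two disassembly/reassembly cycles. Assay buffer: 20 mM PIPES pH 6.8, 80 mM NaCl, 0.5 mM MgCl2, 1 mM EGTA, 1 mM DTT. Protein at 1.2 mg/mL with 0.6 mM GTP final, 1% DMSO final, 37 °C.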

Row | Structure (SMILES) | pIC50 [1] | IC50 [2]
1 | O=C1c2ccccc2C(C(O)C(=O)c2ccccc2)c2ccccc21 (stereo not given) | 4.57 | > 10 µM
2 | COc1ccc(C(=O)C=C2c3ccccc3C(=O)c3ccccc32)c(OC)c1 |  | 0.9 µM
3 | COc1ccc(C(=O)C=C2c3ccccc3C(=O)c3ccccc32)c(OC)c1OC | 4.96 | > 10 µM
4 | COc1cc(C(=O)C=C2c3ccccc3C(=O)c3ccccc32)cc(OC)c1OC | 6.15 | 3.7 µM
5 | COc1ccc(C(=O)C=C2c3ccccc3C(=O)c3ccccc32)c(O)c1OC | < 4.52 | > 10 µM
6 | COc1ccccc1OC(=O)C=C1c2ccccc2C(=O)c2ccccc21 | 5.72 | 10 µM
7 | O=C(C=C1c2ccccc2C(=O)c2ccccc21)c1cccs1 | 5.28 | 10 µM
8 | O=C(C=C1c2ccccc2C(=O)c2ccccc21)c1ccc(O)cc1 | 5.46 | 0.9 µM
9 | COc1csc(C(=O)C=C2c3ccccc3C(=O)c3ccccc32)c1 | 6.16 | 2.3 µM
10 | COc1cccc(C(=O)C=C2c3ccccc3C(=O)c3ccccc32)c1 | 5.59 | 3.3 µM
11 | COc1ccc(C(=O)COc2c3ccccc3cc3ccccc23)cc1 | 5.00 | 

From ChEMBL document CHEMBL1140930 (J Med Chem, 2009)
